Results from different studies.
Lines come from different studies, so protocols differ.
Read-out: microbial growth

Structure (SMILES)	organism	method	strain	time	MIC
CCCCCCCCCCCCCN1CCN(CC(O)(Cn2cncn2)c2ccc(F)cc2F)CC1 (stereo not drawn)	Lodderomyces parapsilosis	broth dilution	ATCC22019	48 h	< 0.24 µg/mL
CC[C@@H]([C@H](C)O)n1ncn(-c2ccc(N3CCN(c4ccc(OC[C@@H]5CO[C@@](Cn6cncn6)(c6ccc(F)cc6F)C5)cc4)CC3)cc2)c1=O	Aspergillus brasiliensis	–	ATCC16404	72 h	< 0.3 µM
CCCCCCCCCCN1CCNCC1	Lodderomyces parapsilosis	broth dilution	ATCC22019	48 h	15.6 µg/mL
Cc1ccc(C)n1-c1ccc(-c2nnc(-c3ccccc3Cl)[nH]2)cc1	Aspergillus niger	broth dilution	ATCC6275	–	8 µg/mL
Cc1ccc2nc(-c3ccc([N+](=O)[O-])cc3)n(Cc3ccccc3)c2c1	Aspergillus niger	–	ATCC16404	–	256 µg/mL
CCCCCCCCCCCCCN1CCNCC1	Lodderomyces parapsilosis	broth dilution	ATCC22019	48 h	1.95 µg/mL
Clc1ccccc1-c1nc2ccccc2[nH]1	Aspergillus niger	–	ATCC16404	–	512 µg/mL
CCCCCCCCCCCCN1CCNCC1	Lodderomyces parapsilosis	–	ATCC22019	–	1.95 µg/mL
Cc1ccc(C)n1-c1ccc(-c2nnco2)cc1	Aspergillus niger	broth dilution	ATCC6275	–	125 µg/mL
CCCCCCCCN1CCNCC1	Lodderomyces parapsilosis	broth dilution	ATCC22019	48 h	> 31.3 µg/mL
C=CCn1c(-c2ccc([N+](=O)[O-])cc2)nc2ccccc21	Aspergillus niger	–	ATCC16404	–	256 µg/mL
Cc1ccc(C)n1-c1ccc(-c2nnc(-c3ccccc3[N+](=O)[O-])[nH]2)cc1	Aspergillus niger	broth dilution	ATCC6275	–	31.2 µg/mL
Cc1ccc2nc(-c3cccc(O)c3)[nH]c2c1	Aspergillus niger	–	ATCC16404	–	128 µg/mL
CC1=NN(CNc2ccc(C(=O)O)cc2)C(=O)C1=NNn1c(-c2ccccc2)nc2ccccc2c1=O	Aspergillus niger	broth dilution	–	–	50.5 µM
Clc1ccc(-c2nc3ccccc3[nH]2)cc1Cl	Aspergillus niger	–	ATCC16404	–	256 µg/mL
CC(=O)c1ccc(-c2ccc3oc(C(=O)c4cc(O)c(O)c(O)c4)cc3c2)cc1	Lodderomyces parapsilosis	broth dilution	–	–	2 to 4 µg/mL
O=c1[nH]c(NCc2ccc(Cl)c(Cl)c2)nc2ncn(CCCCCN3CCOCC3)c12	Bacteroides fragilis	agar dilution	–	48 h	> 32 µg/mL
CC[C@H](C)C[C@H](C)CCCCCCCCC(=O)N[C@H]1C[C@@H](O)[C@@H](NCCN)NC(=O)[C@@H]2[C@@H](O)CCN2C(=O)[C@H]([C@H](O)CCN)NC(=O)[C@H]([C@H](O)[C@@H](O)c2ccc(O)cc2)NC(=O)[C@@H]2C[C@@H](O)CN2C(=O)[C@H]([C@@H](C)O)NC1=O	Lodderomyces parapsilosis	broth dilution	ATCC22019	48 h	1.95 µg/mL
Cc1ccc2nc(-c3ccc([N+](=O)[O-])cc3)n(Cc3ccc(Cl)cc3)c2c1	Aspergillus niger	–	ATCC16404	–	64 µg/mL
Cc1ccc(C)n1-c1ccc(-c2nnc(-c3ccc(N(C)C)cc3)[nH]2)cc1	Aspergillus niger	broth dilution	ATCC6275	–	62.5 µg/mL
C[C@@H]1[C@H](O)[C@@H](C)/C=C/C=C/C=C/C=C/C=C/C=C/C=C/[C@H](O[C@@H]2O[C@H](C)[C@@H](O)[C@H](N)[C@@H]2O)C[C@@H]2O[C@](O)(C[C@@H](O)C[C@@H](O)[C@H](O)CC[C@@H](O)C[C@@H](O)CC(=O)O[C@H]1C)C[C@H](O)[C@H]2C(=O)O	Lodderomyces parapsilosis	broth dilution	–	–	0.5 to 1 µg/mL
Cc1ccc2nc(-c3ccccc3O)[nH]c2c1	Aspergillus niger	–	ATCC16404	–	512 µg/mL
CC1=NN(CNc2ccccc2[N+](=O)[O-])C(=O)C1=NNn1c(-c2ccccc2)nc2ccccc2c1=O	Aspergillus niger	broth dilution	–	–	50.4 µM
Fc1ccc(C2(Cn3cncn3)CO2)c(F)c1 (stereo not drawn)	Lodderomyces parapsilosis	broth dilution	ATCC22019	48 h	> 31.3 µg/mL
Cc1ncc([N+](=O)[O-])n1CCO	Bacteroides fragilis	agar dilution	–	48 h	1 µg/mL
CCCCCCCCCCCCCCN1CCN(CC(O)(Cn2cncn2)c2ccc(F)cc2F)CC1 (stereo not drawn)	Lodderomyces parapsilosis	broth dilution	ATCC22019	48 h	> 31.3 µg/mL
C=CCn1c(-c2ccc(Cl)cc2)nc2ccccc21	Aspergillus niger	–	ATCC16404	–	512 µg/mL
